According to ChEMBL document CHEMBL1136933 (J Med Chem, 2009):
Active and inactive are the calls of the source. The calls are words filed in the database; no cut-off is given here.

Key:
[1] = Tmax in Sprague-Dawley rat brain at 10 mg/kg, ip; type: ADME, organism-based; design: dose 10 mg/kg, route intraperitoneal
Summary of the method: (§1)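 Male Sprague-Dawley rats (225-250 g) dosed ip at 10 mg/kg as a 5 mg/ml micro-suspension in 10% Tween 80 in sterile water. Plasma and brain sampled at 0.5, 1, 3 and 6 h, three animals per time point. Quantified by protein precipitation and LC-MS/MS against an internal standard. Brain values corrected for residual blood. PK parameters derived by noncompartmental analysis.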

[2] = AUC (0 to 6 hrs) in Sprague-Dawley rat plasma at 10 mg/kg, ip; type: ADME, organism-based; design: time < 6 hr, dose 10 mg/kg, route intraperitoneal; summary of the method: as §1
[3] = Ratio of AUC (0 to 6 hrs) in Sprague-Dawley rat brain to AUC (0 to 6 hrs) in Sprague-Dawley rat plasma at 10 mg/kg, ip; type: ADME, organism-based; design: dose 10 mg/kg, route intraperitoneal; summary of the method: as §1
[4] = Selectivity ratio of EC50 for rat muscarinic M4 receptor to EC50 for human muscarinic M5 receptor
[5] = Apparent oral volume of distribution in Sprague-Dawley rat plasma at 10 mg/kg, ip; type: ADME, organism-based; design: dose 10 mg/kg; settings: read-out: Vc/F; summary of the method: as §1
[6] = biological target: T1, Muscarinic acetylcholine receptor M2 (Rattus norvegicus) (UniProt P10980); experiment: Activation of rat muscarinic M2 receptor expressed in CHO cells coexpressing chimeric Gqi5 protein assessed as potentiation of acetylcholine-induced intracellular Ca2+ mobilization up to 30 uM; type: functional, cell-based
T1 sequence (whole entry): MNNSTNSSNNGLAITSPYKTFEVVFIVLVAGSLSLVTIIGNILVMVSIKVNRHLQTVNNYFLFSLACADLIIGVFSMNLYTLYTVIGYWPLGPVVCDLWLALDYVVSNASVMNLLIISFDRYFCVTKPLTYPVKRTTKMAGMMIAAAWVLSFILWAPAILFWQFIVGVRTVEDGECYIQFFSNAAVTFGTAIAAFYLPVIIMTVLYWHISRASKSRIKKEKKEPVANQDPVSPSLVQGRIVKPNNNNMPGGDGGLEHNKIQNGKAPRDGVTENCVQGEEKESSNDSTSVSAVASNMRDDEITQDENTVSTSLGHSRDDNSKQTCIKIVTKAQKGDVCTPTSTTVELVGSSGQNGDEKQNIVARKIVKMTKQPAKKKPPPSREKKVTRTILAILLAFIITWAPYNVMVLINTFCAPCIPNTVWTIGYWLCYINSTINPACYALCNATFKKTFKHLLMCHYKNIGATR

With `COc1ccc(CN2C(=O)C(=O)c3cc(OC(F)(F)F)ccc32)cc1` the Tmax [1] was 30 min, the AUC(0-t) at 6 h [2] was 621 ng·h/mL and the “Ratio AUC” value [3] was 0.25. The Ratio EC50 [4] was > 30, the Vd/F [5] was 59.6 L/kg and the Activity [6] was “inactive”.
